Data from ChEMBL document CHEMBL5576156, “New pyrazole-pyridazine hybrids as selective COX-2 inhibitors: design, synthesis, molecular docking, in silico studies and investigation of their anti-inflammatory potential by evaluation of TNF-α, IL-6, PGE-2 and NO in LPS-induced RAW264.7 macrophages” (RSC Med Chem, 2024).
One block for each molecule: values may come before it.

How the values were obtained:
[1] = system: RAW264.7; assay: Antiinflammatory activity against LPS induced mouse RAW264.7 cells assessed as decrease in TNFalpha production at 50 uM after 24 hrs by ELISA; type: functional; design: scale not given: the % may be the effect or the level left
How it was run: (§1)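 RAW264.7 cells seeded at 5 × 10^3 per well and held 24 h at 37 °C, 5% CO2. Test compound given at 50 μM together with LPS 1 μg mL−1. Untreated cells were the blank, and LPS + DMSO (0.1% v/v final) was the negative control. IL-6, PGE-2 and TNF-α in the medium were measured by ELISA kits 24 h after treatment.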

[2] = system: RAW264.7; assay: Antiinflammatory activity against LPS induced mouse RAW264.7 cells assessed as decrease in IL6 production at 50 uM after 24 hrs by ELISA; type: functional; design: scale not given: the % may be the effect or the level left; how it was run: as §1
[3] = system: RAW264.7; assay: Antiinflammatory activity against LPS induced mouse RAW264.7 cells assessed as decrease in PGE2 production at 50 uM after 24 hrs by ELISA; type: functional; design: scale not given: the % may be the effect or the level left; how it was run: as §1
[4] = system: RAW264.7; assay: Antiinflammatory activity in LPS-induced mouse RAW264.7 cells assessed as inhibition of NO production at 20 uM pretreated for 2 hrs followed by LPS stimulation and measured after 24 hrs by Griess reagent based assay; type: functional; design: scale not given: the % may be the effect or the level left; settings: time 26 hrs
How it was run: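 RAW264.7 cells pretreated with compound for 2 h, then stimulated with LPS 1 μg mL−1 for 24 h. Culture medium was mixed 1:1 with Griess reagent and held 10 min at room temperature. Absorbance at 540 nm was read as the NO indicator.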

[5] = system: Rattus norvegicus; assay: Antiinflammatory activity against carrageenin-induced rat paw edema at 10 mg/kg, po pretreated with carrageenin for 1 hr followed by compound addition and measured after 3 hrs; type: functional
[6] = biological target: T1, Prostaglandin G/H synthase 2 (Homo sapiens) (UniProt P35354); assay: Inhibition of COX-2 in human whole blood at 8 uM incubated for 24 hrs by immunoassay relative to control; type: tissue-based
T1 sequence (whole entry): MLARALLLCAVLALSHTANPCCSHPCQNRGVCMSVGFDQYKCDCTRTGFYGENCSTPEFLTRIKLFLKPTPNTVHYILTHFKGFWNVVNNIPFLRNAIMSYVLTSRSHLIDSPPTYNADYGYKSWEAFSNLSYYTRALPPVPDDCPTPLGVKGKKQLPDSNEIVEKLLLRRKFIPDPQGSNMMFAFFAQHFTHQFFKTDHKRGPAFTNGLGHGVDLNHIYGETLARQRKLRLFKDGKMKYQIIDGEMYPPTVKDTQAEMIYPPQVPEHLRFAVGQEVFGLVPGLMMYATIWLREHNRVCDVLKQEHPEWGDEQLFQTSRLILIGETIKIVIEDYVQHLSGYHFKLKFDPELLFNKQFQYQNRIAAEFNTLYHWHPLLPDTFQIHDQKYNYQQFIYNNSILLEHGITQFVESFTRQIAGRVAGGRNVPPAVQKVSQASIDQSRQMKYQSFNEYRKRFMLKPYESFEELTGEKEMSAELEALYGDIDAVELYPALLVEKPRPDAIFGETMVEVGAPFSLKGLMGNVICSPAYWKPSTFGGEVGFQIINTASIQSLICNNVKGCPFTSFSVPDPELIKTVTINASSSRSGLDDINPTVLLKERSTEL

Compound: Cc1ccc(-c2cc(C(F)(F)F)nn2-c2ccc(S(N)(=O)=O)cc2)cc1 [CELECOXIB]
Activity [1]: 75%
Activity [2]: 83%
Activity [3]: 69%

Compound: NC1=NN=C(/N=C/c2ccc(Br)cc2)C1c1ccc(Cl)nn1 (stereo unspecified)
Activity [1]: 65%
Activity [2]: 65%
Activity [3]: 60%
Activity [4]: 53%

Compound: Cc1cc(C)n(-c2ccc(=O)n(CC(=O)NCc3ccccc3)n2)n1
Activity [5]: 84%

inhibition [6]: 78%
Compound: Cc1ccc(-c2cc(C(F)(F)F)nn2C2=NNC(Cl)C=C2)cc1 (stereo unspecified)

Compound: COc1cc(/C=N/C2=NN=C(N)C2c2ccc(Cl)nn2)cc(OC)c1OC (stereo unspecified)
Activity [1]: 70%
Activity [2]: 78%
Activity [3]: 64%
Activity [4]: 70%

Compound: COc1cc(/C=N/C2=NNC(=O)C2c2ccc(Cl)nn2)cc(OC)c1OC (stereo unspecified)
Activity [1]: 48%
Activity [2]: 62%
Activity [3]: 44%
